# Experiments:
# [1] = Inhibition of Pseudomonas aeruginosa thymidylate kinase expressed in Escherichia coli BL21 (DE3) cells assessed as phosphorylation of dTMP to dTDP after 20 mins by spectrophotometric analysis
# How it was run: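 PaTMK from pET15b in E. coli BL21 DE3, purified by HisTrap and Superdex 200, used at 40 nM. dTDP formation was coupled via PK/LDH/NDP kinase to NADH oxidation (A340) over 20 min at 25 °C.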
# Pseudomonas aeruginosa [2] = assay: Antibacterial activity against Pseudomonas aeruginosa PAO1; assay type: functional
# Pseudomonas aeruginosa [3] = assay: Antibacterial activity against […], MexXY, MeyZ efflux pump- knock out Pseudomonas aeruginosa PAO280; assay type: functional
# [4] = Selectivity ratio of IC50 for human thymidylate kinase to IC50 for Pseudomonas aeruginosa thymidylate kinase
# How it was run: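 Compound tested at 0.39–200 μM. Reaction 2 min at room temperature, then ADP detection reagents 30 min. Fluorescence read at ex 485/em 535 nm, corrected using 5 μM ADP interference controls and no-enzyme controls. Result is the ratio against the PaTMK coupled-assay IC50.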
# Thymidylate kinase = target: T1, Thymidylate kinase (Homo sapiens, UniProt P23919); assay: Inhibition of human thymidylate kinase using dTMP as substrate after 30 mins by fluorescence analysis
# T1 sequence (P23919 whole entry): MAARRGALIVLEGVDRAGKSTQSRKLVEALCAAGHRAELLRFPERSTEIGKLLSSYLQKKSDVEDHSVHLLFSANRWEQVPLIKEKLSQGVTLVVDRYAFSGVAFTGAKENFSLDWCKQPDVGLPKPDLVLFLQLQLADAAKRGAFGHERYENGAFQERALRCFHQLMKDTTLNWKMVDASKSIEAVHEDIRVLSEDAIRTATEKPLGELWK
# [5] = target: T2, Thymidylate kinase (Homo sapiens) (UniProt P23919); assay: Inhibition of human thymidylate kinase using dTMP as substrate at 200 uM after 30 mins by fluorescence analysis
# T2 sequence (whole entry): T1 sequence (P23919 whole entry)
# How it was run: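 Inhibitor range 0.39–200 μM. Reaction runs 2 min at room temperature, then ADP-detection reagents for 30 min. Read-out is fluorescence at ex 485/em 535 nm. Percent inhibition is corrected using no-enzyme and 5 μM ADP interference controls.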
Compound,IC50 [1],MIC (Pseudomonas aeruginosa [2]),MIC (Pseudomonas aeruginosa [3]),Ratio IC50 [4],IC50 (Thymidylate kinase),inhibition [5]
Cn1c(=O)[nH]c2ncc(-c3cccc(C(=O)NCCc4nc5ccccc5[nH]4)c3)cc21,3 µM,> 256 µg/mL,> 256 µg/mL,,,
Cl.Cn1c(=O)[nH]c2ncc(-c3cccc(CN)c3)cc21,> 200 µM,> 256 µg/mL,> 256 µg/mL,,,
Cn1c(=O)[nH]c2ncc(-c3cccc(C(=O)NCC(N)=O)c3)cc21,0.88 µM,> 256 µg/mL,> 256 µg/mL,,,
Cn1c(=O)[nH]c2ncc(-c3cccc(C(=O)NCC#N)c3)cc21,2.1 µM,> 256 µg/mL,> 256 µg/mL,,,
Cl.Cn1c(=O)[nH]c2ncc(-c3cccc(C(=O)NCCCc4ccc(CN)cc4)c3)cc21,3.2 µM,> 256 µg/mL,> 256 µg/mL,,,
Cn1c(=O)[nH]c2ncc(-c3cccc(C(=O)NCC(=O)O)c3)cc21,0.88 µM,> 256 µg/mL,> 256 µg/mL,,,
Cn1c(=O)[nH]c2ncc(-c3cccc(CO)c3)cc21,37 µM,> 256 µg/mL,> 256 µg/mL,,,
Cn1c(=O)[nH]c2ncc(-c3cccc(C(=O)NCCC(=O)O)c3)cc21,2.6 µM,> 256 µg/mL,> 256 µg/mL,,,
Cn1c(=O)[nH]c2ncc(-c3cccc(C(=O)NCc4ccccn4)c3)cc21,6.2 µM,> 256 µg/mL,> 256 µg/mL,,,
Cn1c(=O)[nH]c2ncc(-c3cccc(C(=O)NCC(Cc4ccccc4)C(=O)O)c3)cc21 (racemic),0.25 µM,> 256 µg/mL,> 256 µg/mL,,,
Cn1c(=O)[nH]c2ncc(-c3cccc(C(=O)NCCc4ccccc4)c3)cc21,2.9 µM,> 256 µg/mL,> 256 µg/mL,,,
CC(=O)Nc1cccc(-c2cnc3[nH]c(=O)n(C)c3c2)c1,3.4 µM,> 256 µg/mL,> 256 µg/mL,,,
Cn1c(=O)[nH]c2ncc(-c3cccnc3)cc21,66 µM,> 256 µg/mL,> 256 µg/mL,,,
Cn1c(=O)[nH]c2ncc(-c3cccc(C(=O)NCCCc4c[nH]c5ccccc45)c3)cc21,0.2 µM,> 256 µg/mL,> 256 µg/mL,,,
Cn1c(=O)[nH]c2ncc(-c3cccc(C(=O)NCCCc4ccccc4C(=O)O)c3)cc21,2 µM,> 256 µg/mL,> 256 µg/mL,,,
Cn1c(=O)[nH]c2ncc(-c3cccc(C(=O)NCCO)c3)cc21,2.6 µM,> 256 µg/mL,> 256 µg/mL,,,
CNC(=O)c1cccc(-c2cnc3[nH]c(=O)n(C)c3c2)c1,2.2 µM,> 256 µg/mL,> 256 µg/mL,,,
COC(=O)c1ccccc1CCCNC(=O)c1cccc(-c2cnc3[nH]c(=O)n(C)c3c2)c1,0.37 µM,> 256 µg/mL,> 256 µg/mL,,,
Cn1c(=O)[nH]c2ncc(-c3ccncc3)cc21,152 µM,> 256 µg/mL,> 256 µg/mL,,,
Cl.Cn1c(=O)[nH]c2ncc(-c3cccc(C(=O)NCCN)c3)cc21,3.2 µM,> 256 µg/mL,> 256 µg/mL,,,
Cn1c(=O)[nH]c2ncc(-c3cccc(C(=O)NCCCC4CCCC4)c3)cc21,0.81 µM,> 256 µg/mL,> 256 µg/mL,,,
Cn1c(=O)[nH]c2ncc(-c3cccc(C#N)c3)cc21,> 200 µM,> 256 µg/mL,> 256 µg/mL,,,
Cl.Cn1c(=O)[nH]c2ncc(-c3ccc(CN)cc3)cc21,4.9 µM,> 256 µg/mL,> 256 µg/mL,,,
CC(NC(=O)c1cccc(-c2cnc3[nH]c(=O)n(C)c3c2)c1)C(=O)O (configuration not stated),5 µM,> 256 µg/mL,> 256 µg/mL,,,

Compound,IC50 [1],MIC (Pseudomonas aeruginosa [2]),MIC (Pseudomonas aeruginosa [3]),Ratio IC50 [4],IC50 (Thymidylate kinase),inhibition [5]
Cn1c(=O)[nH]c2ncc(-c3cccc(C(=O)NC(CCc4ccccc4)C(=O)O)c3)cc21 (racemic),12 µM,> 256 µg/mL,> 256 µg/mL,,,
Cn1c(=O)[nH]c2ncc(-c3ccc(C(N)=O)cc3)cc21,> 200 µM,> 256 µg/mL,> 256 µg/mL,,,
Cn1c(=O)[nH]c2ncc(-c3cccc(C(=O)NCCCc4ccc(C(F)(F)F)cc4)c3)cc21,0.16 µM,> 256 µg/mL,> 256 µg/mL,> 1000,124 µM,55%
Cn1c(=O)[nH]c2ncc(-c3cccc(O)c3)cc21,11 µM,> 256 µg/mL,> 256 µg/mL,,,
Cn1c(=O)[nH]c2ncc(-c3cccc(N)c3)cc21,63 µM,> 256 µg/mL,> 256 µg/mL,,,
Cn1c(=O)[nH]c2ncc(-c3ccccc3)cc21,,> 256 µg/mL,> 256 µg/mL,,> 200 µM,17%
Cn1c(=O)[nH]c2ncc(-c3cccc(C(=O)NCCc4ccncc4)c3)cc21,2 µM,> 256 µg/mL,> 256 µg/mL,,,
Cl.Cn1c(=O)[nH]c2ncc(-c3cccc(C(=O)NCCCc4cccc(CN)c4)c3)cc21,2.2 µM,> 256 µg/mL,> 256 µg/mL,,,
Cn1c(=O)[nH]c2ncc(-c3cccc(C(=O)NCCCc4cccc(C(=O)O)c4)c3)cc21,2.4 µM,> 256 µg/mL,> 256 µg/mL,,,
CN(C)C(=O)c1cccc(-c2cnc3[nH]c(=O)n(C)c3c2)c1,104 µM,> 256 µg/mL,> 256 µg/mL,,,
Cn1c(=O)[nH]c2ncc(-c3cccc(F)c3)cc21,> 200 µM,> 256 µg/mL,> 256 µg/mL,,,
Cn1c(=O)[nH]c2ncc(-c3cccc(C(=O)NCCS(=O)(=O)O)c3)cc21,1.3 µM,> 256 µg/mL,> 256 µg/mL,,,
Cn1c(=O)[nH]c2ncc(-c3cccc(C(=O)NCCCc4cccnc4)c3)cc21,0.51 µM,> 256 µg/mL,> 256 µg/mL,,,
Cn1c(=O)[nH]c2ncc(-c3cccc(S(N)(=O)=O)c3)cc21,> 200 µM,> 256 µg/mL,> 256 µg/mL,,,
Cn1c(=O)[nH]c2ncc(-c3cccc(C(=O)NCCc4c[nH]cn4)c3)cc21,2.3 µM,> 256 µg/mL,> 256 µg/mL,,,
Cn1c(=O)[nH]c2ncc(-c3cccc(C(=O)NCCCN4CCOCC4)c3)cc21,5.8 µM,> 256 µg/mL,> 256 µg/mL,,,
Cn1c(=O)[nH]c2ncc(-c3cccc(C(=O)NCc4nc5ccccc5[nH]4)c3)cc21,68 µM,> 256 µg/mL,> 256 µg/mL,,,
Cn1c(=O)[nH]c2ncc(-c3cccc(C(=O)NCCCc4c[nH]cn4)c3)cc21,0.99 µM,> 256 µg/mL,> 256 µg/mL,,,
Cn1c(=O)[nH]c2ncc(-c3cccc(C(=O)NCCCc4ccc(C(=O)O)cc4)c3)cc21,2.7 µM,> 256 µg/mL,> 256 µg/mL,,,
Cc1cn([C@H]2C[C@H](O)[C@@H](CF)O2)c(=O)[nH]c1=O,,> 256 µg/mL,> 256 µg/mL,,,
Cn1c(=O)[nH]c2ncc(-c3ccc(O)cc3)cc21,21 µM,> 256 µg/mL,> 256 µg/mL,,,
Cn1c(=O)[nH]c2ncc(-c3cccc(C(=O)NCc4ccccc4)c3)cc21,1 µM,> 256 µg/mL,> 256 µg/mL,,,
Cn1c(=O)[nH]c2ncc(-c3cncnc3)cc21,> 200 µM,> 256 µg/mL,> 256 µg/mL,,,
CC(=O)c1cccc(-c2cnc3[nH]c(=O)n(C)c3c2)c1,13 µM,> 256 µg/mL,> 256 µg/mL,,,

# Source: ChEMBL document CHEMBL1955766, “Structure guided development of novel thymidine mimetics targeting Pseudomonas aeruginosa thymidylate kinase: from hit to lead generation” (J Med Chem, 2012)
